Measured values from ChEMBL document CHEMBL2203234, “Optimisation of imidazole compounds as selective TAAR1 agonists: discovery of RO5073012” (Bioorg Med Chem Lett, 2012).
Converted amounts (≈) assume the structure as drawn.

What was measured:
[1] = biological target: Trace amine-associated receptor 1 (Mus musculus, UniProt Q923Y8); test: Agonist activity at mouse TAAR1 receptor expressed in HEK293 cells after 30 mins; assay type: functional, cell-based
[2] = biological target: Trace amine-associated receptor 1 (Rattus norvegicus, UniProt Q923Y9); test: Agonist activity at rat TAAR1 receptor expressed in HEK293 cells after 30 mins; assay type: functional, cell-based
[3] = biological target: Trace amine-associated receptor 1 (Mus musculus) (UniProt Q923Y8); test: Agonist activity at mouse TAAR1 receptor expressed in HEK293 cells after 30 mins relative to control; assay type: functional, cell-based
[4] = biological target: Trace amine-associated receptor 1 (Rattus norvegicus) (UniProt Q923Y9); test: Agonist activity at rat TAAR1 receptor expressed in HEK293 cells after 30 mins relative to control; assay type: functional, cell-based
[5] = biological target: T1, Trace amine-associated receptor 1 (Homo sapiens, UniProt Q96RJ0); test: Displacement of (S)-4-(2,4-difluorophenyl-3-tritio) -4,5-dihydro-2-oxazolamine from human TAAR1 receptor expressed in HEK293 cells after 90 mins by beta counting analysis; assay type: cell-based
T1 sequence (Q96RJ0 whole entry): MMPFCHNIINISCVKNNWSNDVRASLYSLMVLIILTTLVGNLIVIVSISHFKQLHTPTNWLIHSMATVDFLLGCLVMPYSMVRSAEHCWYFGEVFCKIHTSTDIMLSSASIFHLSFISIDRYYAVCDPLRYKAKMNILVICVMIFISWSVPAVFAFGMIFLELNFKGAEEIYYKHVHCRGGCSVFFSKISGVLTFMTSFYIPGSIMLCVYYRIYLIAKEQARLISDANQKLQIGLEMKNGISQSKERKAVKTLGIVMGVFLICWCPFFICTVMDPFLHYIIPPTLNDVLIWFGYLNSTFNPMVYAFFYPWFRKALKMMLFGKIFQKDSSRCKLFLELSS

CHL = test: Selectivity ratio of Ki for human adrenergic alpha2A receptor expressed in CHL cells to Ki for human TAAR1 receptor; assay type: cell-based
[6] = Thermodynamic solubility of the compound at pH 6.5; assay type: physicochemical; conditions: buffer, read-out: Therm_solubility
Outline: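 Thermodynamic solubility determined using solid material, with the final pH being 6.5; value expressed in µg/ml.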

[7] = Lipophilicity, log D of the compound; assay type: physicochemical; conditions: octanol/water
Outline: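 Distribution coefficient (logD) measured at pH 7.4.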

[8] = Permeability of the compound by PAMPA assay; assay type: ADME; conditions: read-out: permeability
[9] = Dissociation constant, pKa of the compound; assay type: physicochemical
Liver = test: Intrinsic clearance in mouse liver microsomes assessed per mg protein; assay type: ADME, Microsome
Liver microsomes [10] = test: Intrinsic clearance in rat liver microsomes assessed per mg protein; assay type: ADME, Microsome
Liver microsomes [11] = test: Intrinsic clearance in human liver microsomes assessed per mg protein; assay type: ADME, Microsome
[12] = Clearance in mouse at 5 mg/kg, iv; assay type: ADME, organism-based; set-up: dose 5 mg/kg, route intravenous; conditions: in vivo
[13] = Clearance in rat at 4.8 mg/kg, iv; assay type: ADME, organism-based; set-up: dose 4.8 mg/kg, route intravenous; conditions: in vivo
[14] = Volume of distribution at steady state in mouse at 5 mg/kg, iv; assay type: ADME, organism-based; set-up: dose 5 mg/kg, route intravenous; conditions: in vivo, read-out: Vdss
[15] = Volume of distribution at steady state in rat at 4.8 mg/kg, iv; assay type: ADME, organism-based; set-up: dose 4.8 mg/kg, route intravenous; conditions: in vivo, read-out: Vdss
[16] = Ratio of drug level in brain to plasma in mouse at 5 mg/kg, iv; assay type: ADME, organism-based; set-up: dose 5 mg/kg, route intravenous; conditions: brain and plasma, read-out: BPR
[17] = Ratio of drug level in brain to plasma in rat at 4.8 mg/kg, iv; assay type: ADME, organism-based; set-up: dose 4.8 mg/kg, route intravenous; conditions: brain and plasma, read-out: BPR
[18] = Cmax in mouse at 10 mg/kg, po; assay type: ADME, organism-based; set-up: dose 10 mg/kg, route oral; conditions: in vivo
[19] = Cmax in rat at 3.8 mg/kg, po; assay type: ADME, organism-based; set-up: dose 3.8 mg/kg, route oral; conditions: in vivo
[20] = Half life in mouse at 10 mg/kg, po; assay type: ADME, organism-based; set-up: dose 10 mg/kg, route oral; conditions: in vivo
[21] = Half life in rat at 3.8 mg/kg, po; assay type: ADME, organism-based; set-up: dose 3.8 mg/kg, route oral; conditions: in vivo
[22] = Oral bioavailability in mouse at 10 mg/kg; assay type: ADME, organism-based; conditions: in vivo
[23] = Oral bioavailability in rat at 3.8 mg/kg; assay type: ADME, organism-based; conditions: in vivo
[24] = Fraction unbound in mouse plasma; assay type: ADME, cell-free
[25] = Fraction unbound in rat plasma; assay type: ADME, cell-free
Rattus norvegicus = test: Inhibition of cocaine-induced hyperlocomotion in po dosed Wistar rat assessed as reduction in locomotor activity after 30 mins; assay type: functional, organism-based
Outline: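 Rats were pretreated orally with several doses of test compound. Hyperlocomotion was then induced with cocaine at 20 mg/kg i.p., and the reduction in locomotor activity was recorded.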

Chain of Trace amine-associated receptor 1 (Mus musculus, UniProt Q923Y8) (Q923Y8 whole entry): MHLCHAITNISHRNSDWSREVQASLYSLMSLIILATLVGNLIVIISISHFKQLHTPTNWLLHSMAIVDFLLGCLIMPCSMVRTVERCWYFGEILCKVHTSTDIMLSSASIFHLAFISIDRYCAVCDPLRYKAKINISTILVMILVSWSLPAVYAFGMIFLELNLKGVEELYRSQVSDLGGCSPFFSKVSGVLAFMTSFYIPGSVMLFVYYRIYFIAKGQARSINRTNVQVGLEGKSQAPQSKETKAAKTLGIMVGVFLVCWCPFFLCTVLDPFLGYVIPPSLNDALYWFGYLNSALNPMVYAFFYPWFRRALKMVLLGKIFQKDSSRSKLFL
Chain of Trace amine-associated receptor 1 (Mus musculus) (Q923Y8 whole entry): as above
Chain of Trace amine-associated receptor 1 (Rattus norvegicus) (Q923Y9 whole entry): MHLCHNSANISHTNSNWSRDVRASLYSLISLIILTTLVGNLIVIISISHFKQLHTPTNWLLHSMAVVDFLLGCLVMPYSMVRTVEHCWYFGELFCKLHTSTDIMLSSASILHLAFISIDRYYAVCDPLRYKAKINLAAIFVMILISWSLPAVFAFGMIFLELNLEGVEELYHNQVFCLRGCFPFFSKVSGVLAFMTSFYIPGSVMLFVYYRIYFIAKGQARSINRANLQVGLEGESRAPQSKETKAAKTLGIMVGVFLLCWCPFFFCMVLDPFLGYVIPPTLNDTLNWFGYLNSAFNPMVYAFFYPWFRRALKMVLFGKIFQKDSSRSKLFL
Chain of Trace amine-associated receptor 1 (Rattus norvegicus, UniProt Q923Y9) (Q923Y9 whole entry): as above

In the case of `COc1cccc(N(Cc2cnc[nH]2)C(C)C)c1`, the EC50 [1] is reported as 72 nM, the EC50 [2] is reported as 61 nM and the Emax [3] is reported as 55%. It also gave an Emax [4] of 25%.
With `FC(F)(F)c1cccc(C(F)(F)F)c1Cc1ncc[nH]1` the Ki [5] was 13300 nM.
For `CC(C)N(Cc1ncc[nH]1)c1cccc(Cl)c1`, the EC50 [1] was 500 nM, the EC50 [2] was 400 nM and the Emax [3] was 54%. It also gave an Emax [4] of 60%.
Compound `CC(C)N(Cc1cnc[nH]1)c1ccccc1` has an EC50 [1] of 28 nM, an EC50 [2] of 7.3 nM and an Emax [3] of 45%. For the same compound, the Emax [4] was 34%.
`c1ccc2c(c1)CCCN2Cc1cnc[nH]1` showed a Ki [5] of 12 nM.
Compound `CN(Cc1ncc[nH]1)c1ccccc1` has a Ki [5] of 1270 nM and a Ratio Ki (CHL) of 0.2.
`CC(C)N(Cc1cnc[nH]1)c1cc(Cl)cc(Cl)c1` gave a Ki [5] of 4 nM and a Ratio Ki (CHL) of 37.
In the case of `Clc1cccc(Cl)c1Cc1ncc[nH]1`, the Ki [5] is reported as 1390 nM and the Ratio Ki (CHL) is reported as 0.7.
`CC(C)N(Cc1cnc[nH]1)c1ccc(Cl)cc1` gave an EC50 [2] of 25 nM, a solubility thermodynamic [6] of 97 µg/mL (≈ 388 µM) and a logD [7] of 3.3. The Papp [8] was 2.7 ×10⁻⁶ cm/s, the pKa [9] was 3.5 and the CLint (Liver) was 17.5 µL/min/mg. The CLint (Liver microsomes [10]) was 70 µL/min/mg, the CLint (Liver microsomes [11]) was 18 µL/min/mg and the clearance [12] was 24 mL/min/kg. It also gave a clearance [13] of 40 mL/min/kg, a Vd [14] of 2 L/kg and a Vd [15] of 4.1 L/kg. The Kp [16] was 0.6, the Kp [17] was 6.6 and the Cmax [18] was 1740 ng/mL. For the same compound, the Cmax [19] was 519 ng/mL, the half-life [20] was 1.8 h and the half-life [21] was 1 h. For the same compound, the bioavailability [22] was 86%, the bioavailability [23] was 66% and the fraction unbound [24] was 0.08. The fraction unbound [25] was 0.06, the inhibition (Rattus norvegicus) was “Dose-dependent effect” and the Emax [3] was 26%. For the same compound, the Emax [4] was 24%.
Work on `c1ccc(NCc2ncc[nH]2)cc1` yielded a Ki [5] of 4250 nM and a Ratio Ki (CHL) of 0.2.
Work on `c1ccc2c(c1)CCCN2Cc1c[nH]cn1` yielded a Ratio Ki (CHL) of 4.
`CC(C)N(Cc1cnc[nH]1)c1cccc(Cl)c1` showed an EC50 [1] of 10 nM, an EC50 [2] of 27 nM and an Emax [3] of 50%. It also gave an Emax [4] of 22%.
`COc1cccc(N(Cc2cnc[nH]2)C(C)C)n1` gave an EC50 [2] of 25 nM, an Emax [3] of 35% and an Emax [4] of 18%.
With `c1ccc(CC2=NCCN2)cc1` [TOLAZOLINE] the Ki [5] was 1640 nM and the Ratio Ki (CHL) was 0.06.
